# ChEMBL document CHEMBL4680084, “New β-Lactam Derivatives Modulate Cell Adhesion and Signaling Mediated by RGD-Binding and Leukocyte Integrins” (J Med Chem, 2016)
# The source made the active and inactive calls. The calls are words filed in the database; no cut-off is given here.
# How the values were obtained:
# Integrin alpha-5/beta-1 [1] = target: T1, Integrin alpha-5/beta-1 (Homo sapiens, UniProt P05556+P08648); test: Inhibition of fibronectin binding to alpha5beta1 isolated from human K562 cells incubated for 1 hr by […] competitive solid-phase binding assay; assay type: tissue-based
# Method in brief: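 Plates coated overnight at 4 °C in carbonate buffer pH 9.6 with fibronectin 0.5 µg/mL (αvβ3, αvβ6, α5β1), fibrinogen 10 µg/mL (αIIbβ3, αvβ5) or ICAM-1 (αLβ2). Blocked 1 h in buffer containing Ca/Mg/Mn 1 mM each and 1% BSA. Purified integrin (3–10 µg/mL) incubated with compound (10⁻⁴–10⁻¹⁰ M) 1 h at room temperature. Bound integrin detected with primary antibody then AlexaFluor488 secondary, Ex485/Em535. Duplicate, at least three repeats.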
# SK-MEL-24 = test: Toxicity in human SK-MEL-24 cells assessed as induction of cell necrosis and/or apoptosis incubated for 3 hrs by annexin V-PE and 7-AAD staining based by flow cytometry; details: sk-mel-24, 3 h
# Method in brief: (§1)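 After 3 h incubation, cells resuspended in complete medium and stained with annexin V-PE/7-AAD reagent for 20 min at room temperature in the dark. Flow cytometry sorted cells into viable, early apoptotic and late apoptotic/necrotic populations.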
# MCF7 = test: Toxicity in human MCF7 cells assessed as induction of cell necrosis and/or apoptosis incubated for 3 hrs by annexin V-PE and 7-AAD staining based by flow cytometry; details: mcf7, 3 h; method in brief: as §1
# HT-29 = test: Toxicity in human HT-29 cells assessed as induction of cell necrosis and/or apoptosis incubated for 3 hrs by annexin V-PE and 7-AAD staining based by flow cytometry; details: ht-29, 3 h; method in brief: as §1
# K562 = test: Toxicity in human K562 cells assessed as induction of cell necrosis and/or apoptosis incubated for 3 hrs by annexin V-PE and 7-AAD staining based by flow cytometry; details: k562, 3 h; method in brief: as §1
# HEL = test: Toxicity in human HEL cells assessed as induction of cell necrosis and/or apoptosis incubated for 3 hrs by annexin V-PE and 7-AAD staining based by flow cytometry; method in brief: as §1
# Integrin alpha-V/beta-3 [2] = target: T2, Integrin alpha-V/beta-3 (Homo sapiens, UniProt P05106+P06756); test: Agonist activity at alphaVbeta3 in human SK-MEL-24 cells assessed as increase in cell adhesion to fibronectin pre-incubated for 30 mins before fibronectin and further incubated for 1 hr by nitrophenyl-N-acetyl-beta-D-glucosaminide substrate based chromogenic assay
# Method in brief: (§2)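 Compound or methanol vehicle pre-incubated with cells for 30 min at room temperature. Cells then plated on wells coated overnight at 4 °C with fibronectin 10 µg/mL (SK-MEL-24, K562, HT-29) or fibrinogen 10 µg/mL (MCF7, HEL). Seeding was 50,000 cells/well, or 100000 for HEL. Adhesion ran 1 h at room temperature. Wells washed with 1% BSA/PBS. Adherent cells read by hexosaminidase substrate, absorbance 405 nm. Quadruplicate, at least three repeats.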
# Integrin alpha-V/beta-3 [3] = target: T2, Integrin alpha-V/beta-3; test: Antagonist activity at alphaVbeta3 in human SK-MEL-24 cells assessed as reduction in cell adhesion to fibronectin pre-incubated for 30 mins before fibronectin and further incubated for 1 hr by nitrophenyl-N-acetyl-beta-D-glucosaminide substrate based chromogenic assay
# Method in brief: as §2, with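 “BSA/PBS.” for “BSA/PBS. Adherent cells read by hexosaminidase substrate, absorbance 405 nm.”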
# Integrin alpha-V/beta-5 [4] = target: T3, Integrin alpha-V/beta-5 (Homo sapiens, UniProt P06756+P18084); test: Agonist activity at alphaVbeta5 in human MCF7 cells assessed as increase in cell adhesion to fibrinogen pre-incubated for 30 mins before fibrinogen and further incubated for 1 hr by nitrophenyl-N-acetyl-beta-D-glucosaminide substrate based chromogenic assay; method in brief: as §2
# Integrin alpha-V/beta-5 [5] = target: T3, Integrin alpha-V/beta-5; test: Antagonist activity at alphaVbeta5 in human MCF7 cells assessed as reduction in cell adhesion to fibrinogen pre-incubated for 30 mins before fibrinogen and further incubated for 1 hr by nitrophenyl-N-acetyl-beta-D-glucosaminide substrate based chromogenic assay
# Method in brief: as §2, with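 “BSA/PBS.” for “BSA/PBS. Adherent cells read by hexosaminidase substrate, absorbance 405 nm.”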
# Integrin alpha-V/beta-6 [6] = target: T4, Integrin alpha-V/beta-6 (Homo sapiens, UniProt P06756+P18564); test: Agonist activity at alphaVbeta6 in human HT-29 cells assessed as increase in cell adhesion to fibronectin pre-incubated for 30 mins before fibronectin and further incubated for 1 hr by nitrophenyl-N-acetyl-beta-D-glucosaminide substrate based chromogenic assay; method in brief: as §2
# Integrin alpha-V/beta-6 [7] = target: T4, Integrin alpha-V/beta-6; test: Antagonist activity at alphaVbeta6 in human HT-29 cells assessed as reduction in cell adhesion to fibronectin pre-incubated for 30 mins before fibronectin and further incubated for 1 hr by nitrophenyl-N-acetyl-beta-D-glucosaminide substrate based chromogenic assay
# Method in brief: as §2, with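 “BSA/PBS.” for “BSA/PBS. Adherent cells read by hexosaminidase substrate, absorbance 405 nm.”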
# Integrin alpha-5/beta-1 [8] = target: T1, Integrin alpha-5/beta-1; test: Agonist activity at alpha5beta1 in human K562 cells assessed as increase in cell adhesion to fibronectin pre-incubated for 30 mins before fibronectin and further incubated for 1 hr by nitrophenyl-N-acetyl-beta-D-glucosaminide substrate based chromogenic assay; method in brief: as §2
# Integrin alpha-5/beta-1 [9] = target: T1, Integrin alpha-5/beta-1; test: Antagonist activity at alpha5beta1 in human K562 cells assessed as reduction in cell adhesion to fibronectin pre-incubated for 30 mins before fibronectin and further incubated for 1 hr by nitrophenyl-N-acetyl-beta-D-glucosaminide substrate based chromogenic assay; method in brief: as §2
# [10] = target: T5, Integrin alpha-IIb/beta-3 (Homo sapiens, UniProt P05106+P08514); test: Agonist activity at alpha2bbeta3 in human HEL cells assessed as increase in cell adhesion to fibrinogen pre-incubated for 30 mins before fibrinogen and further incubated for 1 hr by nitrophenyl-N-acetyl-beta-D-glucosaminide substrate based chromogenic assay
# Method in brief: as §2, with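 “BSA/PBS.” for “BSA/PBS. Adherent cells read by hexosaminidase substrate, absorbance 405 nm.”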
# [11] = target: T5, Integrin alpha-IIb/beta-3; test: Antagonist activity at alpha2bbeta3 in human HEL cells assessed as reduction in cell adhesion to fibrinogen pre-incubated for 30 mins before fibrinogen and further incubated for 1 hr by nitrophenyl-N-acetyl-beta-D-glucosaminide substrate based chromogenic assay
# Method in brief: as §2, with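 “BSA/PBS.” for “BSA/PBS. Adherent cells read by hexosaminidase substrate, absorbance 405 nm.”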
# [12] = target: T6, Integrin alpha-L/beta-2 (LFA-1) (Homo sapiens, UniProt P05107+P20701); test: Agonist activity at alphaLbeta2 in human Jurkat E6.1 cells assessed as increase in cell adhesion to ICAM1 pre-incubated for 30 mins before ICAM1 and further incubated for 30 mins by […]; assay type: cell-based
# Method in brief: (§3)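 Jurkat E6.1 cells labelled with CellTracker green CMFDA (12.5 µM, 30 min, 37 °C), washed, then pre-incubated 30 min at 37 °C with compound or methanol. Plated at 500,000/well on VCAM-1 (α4β1) or ICAM-1 (αLβ2) coated wells (5 µg/mL) for 30 min at 37 °C. Cells lysed in 0.5% Triton X-100; fluorescence read Ex485/Em535. Quadruplicate, at least three repeats.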
# [13] = target: T6, Integrin alpha-L/beta-2 (LFA-1); test: Antagonist activity at alphaLbeta2 in human Jurkat E6.1 cells assessed as reduction in cell adhesion to ICAM1 pre-incubated for 30 mins before ICAM1 and further incubated for 30 mins by […]; assay type: cell-based; method in brief: as §3
# Integrin alpha-V/beta-3 [14] = target: T2, Integrin alpha-V/beta-3; test: Inhibition of fibronectin binding to human recombinant alphaVbeta3 expressed in HEK293 cells incubated for 1 hr by […] competitive solid-phase binding assay; assay type: cell-based
# Integrin alpha-V/beta-5 [15] = target: T3, Integrin alpha-V/beta-5; test: Inhibition of fibrinogen binding to alphaVbeta5 isolated form human mCf7 cells incubated for 1 hr by […] competitive solid-phase binding assay
# Integrin alpha-V/beta-6 [16] = target: T4, Integrin alpha-V/beta-6; test: Inhibition of fibronectin binding to alphaVbeta6 isolated form human HT-29 cells incubated for 1 hr by […] competitive solid-phase binding assay; assay type: tissue-based
# Integrin alpha-4/beta-1 [17] = target: T7, Integrin alpha-4/beta-1 (Homo sapiens, UniProt P05556+P13612); test: Inhibition of fibronectin binding to […] isolated from human Jurkat E6.1 cells incubated for 1 hr by scintillation-proximity assay based competitive solid-phase binding assay; assay type: tissue-based
# Integrin alpha-4/beta-1 [18] = target: T7, Integrin alpha-4/beta-1; test: Agonist activity at alpha4beta1 in human Jurkat E6.1 cells assessed as increase in cell adhesion to VCAM1 at 2 to 10 ug/ml pre-incubated for 30 mins and further incubated for 30 mins by nitrophenyl-N-acetyl-beta-D-glucosaminide substrate based chromogenic assay; details: filed as agonist, dose 2-10 µg/ml, time 60.0 min
# Integrin alpha-4/beta-1 [19] = target: T7, Integrin alpha-4/beta-1; test: Agonist activity at alpha4beta1 in human Jurkat E6.1 cells assessed as increase in ERK1/2 phosphorylation at 1 to 100 nM by Western blot analysis; assay type: cell-based; details: filed as agonist, dose 1-100 nM
# Integrin alpha-4/beta-1 [20] = target: T7, Integrin alpha-4/beta-1; test: Agonist activity at alpha4beta1 in human Jurkat E6.1 cells assessed as increase in HUTS-21 antibody binding by flow cytometry analysis; assay type: cell-based; details: filed as agonist
# Method in brief: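 Jurkat E6.1 cells at 10⁶/mL in 1% BSA/HBSS incubated 30 min at 37 °C with compound. PE-labelled HUTS-21 mAb then added for 45 min at room temperature. Cells washed, 10,000 analysed by flow cytometry. MFI corrected to isotype control set to 0. Four independent experiments in duplicate.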
# Integrin alpha-V/beta-3 [21] = target: T2, Integrin alpha-V/beta-3; test: Agonist activity at alphaVbeta3 in human SK-MEL-24 cells assessed as increase in cell adhesion to fibronectin at 10 to 10000 nM pre-incubated for 30 mins before fibronectin and further incubated for 1 hr by nitrophenyl-N-acetyl-beta-D-glucosaminide substrate based chromogenic assay; details: filed as agonist, dose 10-10000 nM, time 90.0 min
# Method in brief: (§4)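 SK-MEL-24 cells pre-incubated 30 min at room temperature with compound (1×10^-10–1×10^-4 M) or methanol, then plated at 50,000/well on fibronectin (10 µg/mL) coated wells for 1 h at room temperature. Adherent cells quantified by 4-nitrophenyl-N-acetyl-glucosaminide hydrolysis, absorbance 405 nm. Quadruplicate, at least three repeats; IC50/EC50 derived.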
# Integrin alpha-V/beta-3 [22] = target: T2, Integrin alpha-V/beta-3; test: Antagonist activity at alphaVbeta3 in human SK-MEL-24 cells assessed as reduction in cell adhesion to fibronectin at 10 to 10000 nM pre-incubated for 30 mins before fibronectin and further incubated for 1 hr by nitrophenyl-N-acetyl-beta-D-glucosaminide substrate based chromogenic assay; details: filed as antagonist, dose 10-10000 nM, time 90.0 min; method in brief: as §4
# Integrin alpha-4/beta-1 [23] = target: T7, Integrin alpha-4/beta-1; test: Agonist activity at alpha4beta1 in human Jurkat E6.1 cells assessed as increase in cell adhesion to VCAM1 pre-incubated for 30 mins before VCAM1 and further incubated for 30 mins by […]; assay type: cell-based; method in brief: as §3
# Integrin alpha-4/beta-1 [24] = target: T7, Integrin alpha-4/beta-1; test: Antagonist activity at alpha4beta1 in human Jurkat E6.1 cells assessed as reduction in cell adhesion to VCAM1 pre-incubated for 30 mins before VCAM1 and further incubated for 30 mins by […]; assay type: cell-based
Structure (SMILES),Activity (SK-MEL-24),Activity (MCF7),Activity (HT-29),Activity (K562),Activity (HEL),EC50 (Integrin alpha-V/beta-5 [4]),IC50 (Integrin alpha-V/beta-5 [5]),EC50 (Integrin alpha-V/beta-6 [6]),IC50 (Integrin alpha-V/beta-6 [7]),EC50 (Integrin alpha-5/beta-1 [8]),IC50 (Integrin alpha-5/beta-1 [9]),EC50 [10],IC50 [11],EC50 [12],IC50 [13],other results
Cc1ccccc1NC(=O)N1C(=O)CC1CC(=O)O (centres undefined),Non-Toxic,Non-Toxic,Non-Toxic,Non-Toxic,Non-Toxic,> 5 µM,> 5 µM,> 5 µM,> 5 µM,> 5 µM,> 5 µM,> 5 µM,> 5 µM,> 5 µM,> 5 µM,IC50 (Integrin alpha-5/beta-1 [1]): > 1000 nM; EC50 (Integrin alpha-V/beta-3 [2]): > 5 µM; IC50 (Integrin alpha-V/beta-3 [3]): > 5 µM; IC50 (Integrin alpha-V/beta-3 [14]): > 1000 nM; IC50 (Integrin alpha-V/beta-5 [15]): > 1000 nM; IC50 (Integrin alpha-V/beta-6 [16]): > 1000 nM; IC50 (Integrin alpha-4/beta-1 [17]): 9.8 nM; Activity (Integrin alpha-4/beta-1 [18]): Active; Activity (Integrin alpha-4/beta-1 [19]): Active; Activity (Integrin alpha-4/beta-1 [20]): Dose-dependent effect
Cc1ccccc1NC(=O)N1C(=O)C[C@H]1C(=O)NCCC(=O)O,Non-Toxic,Non-Toxic,Non-Toxic,Non-Toxic,Non-Toxic,> 5 µM,> 5 µM,> 5 µM,> 5 µM,> 5 µM,> 5 µM,> 5 µM,> 5 µM,> 5 µM,> 5 µM,Activity (Integrin alpha-V/beta-3 [21]): Active; Activity (Integrin alpha-V/beta-3 [22]): Active; EC50 (Integrin alpha-4/beta-1 [23]): > 5 µM; IC50 (Integrin alpha-4/beta-1 [24]): > 5 µM
